Where two headings read alike, the source gives them in different places.
How the values were obtained:
[1] = target: PfCDPK1 (Plasmodium falciparum, UniProt P62344); test: KINOMEScan affinity for PfCDPK1; type: binding
[2] = system: HsTAK1; conditions: ref Totzke et al., 2017, cited from earlier work
[3] = system: HuH7 cells; test: HuH7 hepatoma cell viability; type: cell-based
[4] = system: K63-linked ubiquitin in P. falciparum; type: cell-based, Plasmodium falciparum; conditions: for K63-linked protein ubiquitination (band intensities relative to DMSO): 30 μM, 24 hrs, ring stage P. falciparum 3D7
Outline: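 P. falciparum 3D7 was cultured in RPMI/AlbuMAX II at pH 7.2, 37 °C, under 3% O2, and sorbitol-synchronised. Ring stages (10 h post-reinvasion; 10% parasitemia, 1% haematocrit) were treated 24 h with test compound (30 μM, or 0.001–100 μM) or ≤0.1% DMSO. Cells were saponin-lysed and sonicated, then blotted with anti-K63-linkage ubiquitin, with anti-K48 ubiquitin as control and actin as loading control. Total band intensity was quantified across 2–3 independent experiments.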

[5] = target: PfPK5 (Plasmodium falciparum, UniProt P61075); test: KINOMEScan affinity for PfPK5; type: binding
[6] = system: P. berghei parasite load in HuH7 cells; test: P. berghei liver stage parasite load in HuH7 cells; type: cell-based, Plasmodium berghei
Outline: (§1)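 Hepatoma cells were seeded with test compound (0–100 μM) before infection with 3,000 P. berghei ANKA sporozoites: 15,000 cells/well for HepG2 and 8,000 for HuH7. For HepG2, compound was also added at 0 or 4 hpi. Parasite load was read by luciferase luminescence at 45 h and normalised to 1% DMSO. EC50 came from a variable-slope four-parameter fit, mean ± SEM of n ≥4.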

[7] = system: P. berghei EEFs in HuH7 cells; test: Immunofluorescence analysis of P. berghei EEFs in HuH7 cells; type: cell-based, Plasmodium berghei
[8] = target: PfPK9 (Plasmodium falciparum, UniProt Q8IEG4); test: ATP-competitive binding assay, GFP-PfPK9 on ATP-sepharose resin; conditions: for relative PfPK9 binding compared to negative DMSO control: takinib analog screen at 250 and 500 μM
[9] = system: HsIRAK4; conditions: read-out: IC50 HsIRAK4; ref Totzke et al., 2017; cited from earlier work
[10] = system: HepG2 cells; test: HepG2 hepatoma cell viability; type: cell-based
Outline: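 HepG2 cells (15,000/well) were seeded with test compound, then infected with 3,000 P. berghei ANKA sporozoites. Viability was measured after 45 h in the same wells as the parasite-load read-out, using a fluorescence protease-activity assay (an ATP luminescence assay is also described). Signal was normalised to 1% DMSO, and ≥50% loss of viability was the exclusion threshold.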

[11] = system: P. berghei parasite load in HepG2 cells; test: P. berghei liver stage parasite load in HepG2 cells; type: cell-based; conditions: Plasmodium berghei, HepG2, read-out: EC50 P. berghei parasite load, HepG2 cells
Outline: as §1

[12] = system: HsIRAK1; conditions: read-out: IC50 HsIRAK1; ref Totzke et al., 2017; cited from earlier work
[13] = system: blood stage P. falciparum parasites; test: Inhibition of blood stage P. falciparum parasites; type: cell-based, Plasmodium falciparum; conditions: 100 μM
[14] = Solubility; type: physicochemical

PfPK5, sequence (P61075 whole entry): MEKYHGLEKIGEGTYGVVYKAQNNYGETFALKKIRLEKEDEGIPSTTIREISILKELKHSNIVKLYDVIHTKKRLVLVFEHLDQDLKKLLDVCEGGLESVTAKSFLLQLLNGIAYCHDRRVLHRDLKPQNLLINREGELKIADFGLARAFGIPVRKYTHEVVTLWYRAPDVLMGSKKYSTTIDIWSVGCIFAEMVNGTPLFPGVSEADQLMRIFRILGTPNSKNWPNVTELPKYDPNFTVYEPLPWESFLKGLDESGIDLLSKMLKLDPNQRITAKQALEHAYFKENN
PfCDPK1, sequence (P62344 whole entry): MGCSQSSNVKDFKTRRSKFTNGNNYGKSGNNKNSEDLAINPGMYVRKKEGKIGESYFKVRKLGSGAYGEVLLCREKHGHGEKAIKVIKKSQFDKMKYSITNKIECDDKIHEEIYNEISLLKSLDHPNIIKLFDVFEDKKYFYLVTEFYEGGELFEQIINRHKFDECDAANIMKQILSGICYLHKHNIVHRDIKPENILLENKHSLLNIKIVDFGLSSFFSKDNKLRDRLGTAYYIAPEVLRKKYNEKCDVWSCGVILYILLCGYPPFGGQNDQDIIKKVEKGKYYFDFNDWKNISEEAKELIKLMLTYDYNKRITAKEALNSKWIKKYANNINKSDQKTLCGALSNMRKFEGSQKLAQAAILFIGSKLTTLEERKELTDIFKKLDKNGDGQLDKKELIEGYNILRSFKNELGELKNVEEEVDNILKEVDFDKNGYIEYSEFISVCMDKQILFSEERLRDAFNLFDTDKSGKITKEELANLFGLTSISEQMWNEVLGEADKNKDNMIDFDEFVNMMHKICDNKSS

CCCn1c(NC(=O)c2cccc(C(=O)O)c2)nc2ccccc21 [HS220]
Kd ([1]; read-out: Kd PfCDPK1, tested up to 30 μM, KINOMEScan): > 30 µM | HsTAK1 inhibition, fold less potent than takinib ([2]; HS220 vs takinib): 160,000 fold | effect on HsTAK1 activity [2]: little or no effect | change in HuH7 viability upon treatment [3]: no significant change | decrease of cell viability ([3]; HuH7, any concentration tested): ≤ 30% | K63-linked protein ubiquitination (band intensities relative to DMSO) [4]: decrease | Kd ([5]; read-out: Kd PfPK5, tested up to 30 μM, KINOMEScan): > 30 µM | EC50 ([6]; read-out: EC50 P. berghei parasite load, HuH7 cells): 43 ± 3.8 µM | number of EEFs ([7]; 30 μM, 0–48 hpi): did not change | EEF size ([7]; 30 μM, 0–48 hpi, vs DMSO): significantly increased | EEF size ([7]; 100 μM, 0–48 hpi): not affected | number of EEFs ([7]; 100 μM, 0–48 hpi): decreased | PfPK9 binding affinity, fold less potent than takinib ([8]; HS220 vs takinib): 8.9 fold | Kd ([8]; read-out: Kd(app) PfPK9 binding, converted from EC50, dose-response 0–500 μM): 4.1 ± 0.8 µM | relative PfPK9 binding compared to negative DMSO control [8]: > 3 fold

CCCn1/c(=N/C(=O)c2cccc(C(N)=O)c2)[nH]c2ccccc21 [takinib]
IC50 [9]: 0.12 µM | Kd [1]: > 30 µM | IC50 ([2]; read-out: IC50 HsTAK1): 0.0095 µM | decrease of cell viability ([3]; HuH7, tested up to 200 μM): ≤ 40% | K63-linked protein ubiquitination (band intensities relative to DMSO) [4]: decreased | K63-linked ubiquitin signal (total intensity of all bands) ([4]; 30 and 100 μM): significantly decreased | K48-linked ubiquitin signal (control) ([4]; dose-response 0.001–100 μM): no change | decrease of HepG2 viability ([10]; 30 μM, relative to DMSO): ≤ 50% | decrease of cell viability ([10]; HepG2, tested up to 200 μM): ≤ 40% | Kd [5]: > 30 µM | EC50 ([6]; Plasmodium berghei, Huh-7, read-out: EC50 P. berghei parasite load): 7.3 ± 0.99 µM | EC50 [11]: 6.7 ± 1.3 µM | EEF size ([7]; 10 μM, 0–24, 24–48 and 0–48 hpi, vs DMSO): significantly increased | number of EEFs (infected cells) ([7]; 10 μM, all time periods): not affected | number of EEFs ([7]; 30 μM, 0–24 hpi or 0–48 hpi): decreased | EEF size ([7]; 30 μM, 0–24 hpi or 24–48 hpi): increased | IC50 [12]: 0.39 µM | inhibition of blood stage P. falciparum parasites [13]: inhibits | Kd [8]: 0.46 ± 0.1 µM

NC(=O)c1cccc(C(=O)Nc2nc3ccccc3s2)c1 [HS230]
effect on HsTAK1 activity [2]: little or no effect | relative PfPK9 binding compared to negative DMSO control [8]: > 3 fold | solubility [14]: poor

— PMC6430656 (Cell chemical biology, 2018)
